Measurements of several laboratories.
Lines come from different studies, so protocols differ.
PIK3CA H1047L: Phosphatidylinositol 4,5-bisphosphate 3-kinase catalytic subunit alpha isoform (PIK3CA, Homo sapiens, UniProt P42336, H1047L)
PIK3CA: Phosphatidylinositol 4,5-bisphosphate 3-kinase catalytic subunit alpha isoform (PIK3CA, Homo sapiens, UniProt P42336)
PIK3CA C420R: Phosphatidylinositol 4,5-bisphosphate 3-kinase catalytic subunit alpha isoform (PIK3CA, Homo sapiens, UniProt P42336, C420R)
PIK3CA H1047Y: Phosphatidylinositol 4,5-bisphosphate 3-kinase catalytic subunit alpha isoform (PIK3CA, Homo sapiens, UniProt P42336, H1047Y)
PIK3CA I800L: Phosphatidylinositol 4,5-bisphosphate 3-kinase catalytic subunit alpha isoform (PIK3CA, Homo sapiens, UniProt P42336, I800L)
PIK3CA E545K: Phosphatidylinositol 4,5-bisphosphate 3-kinase catalytic subunit alpha isoform (PIK3CA, Homo sapiens, UniProt P42336, E545K)
PIK3CA Q546K: Phosphatidylinositol 4,5-bisphosphate 3-kinase catalytic subunit alpha isoform (PIK3CA, Homo sapiens, UniProt P42336, Q546K)
PIK3CA E545A: Phosphatidylinositol 4,5-bisphosphate 3-kinase catalytic subunit alpha isoform (PIK3CA, Homo sapiens, UniProt P42336, E545A)
PIK3CA E542K: Phosphatidylinositol 4,5-bisphosphate 3-kinase catalytic subunit alpha isoform (PIK3CA, Homo sapiens, UniProt P42336, E542K)

O=C(NCCCN1CCOCC1)c1ccc(Nc2nccc(-c3cc4ccccc4s3)n2)cc1 — remaining binding (PIK3CA H1047L; binding; competition with immobilised ligand; 1 µM): 90%
Nc1cnc(N2CCc3cc(S(=O)(=O)Nc4c(F)cc(Cl)cc4F)cc(N4CCCC4=O)c32)nc1 — remaining binding (PIK3CA; cell-free assay; competition with immobilised ligand; 1 µM): 76%
COc1cnc(Nc2cccc(S(N)(=O)=O)c2)nc1N1CCN(c2ccccc2)CC1 — remaining binding (PIK3CA C420R; binding; competition with immobilised ligand; 1 µM): 95%
CO[C@@H](C)c1c(Nc2ccc([C@H](N(C)C(=O)C3CCS(=O)(=O)CC3)C(F)(F)F)cc2)cnc2cc(Cl)nn12 — remaining binding (PIK3CA C420R; cell-free assay; competition with immobilised ligand; 1 µM): 93%
N[C@@H]1CCN(c2nccc(-c3cnn4ncccc34)n2)C1 — remaining binding (PIK3CA H1047Y; binding; 1 µM): 91%
O=C(Nc1c[nH]nc1C(=O)NC1CCNCC1)c1cc(F)cc(F)c1 — remaining binding (PIK3CA I800L; binding; competition with immobilised ligand; 1 µM): 81%
CC1CCCN1c1nccc(-c2cnn3ncccc23)n1 (centres unmarked) — remaining binding (PIK3CA E545K; binding; 1 µM): 100%
Cn1nc(C(=O)NCc2ccc(C(=O)O)cc2)cc1-c1ccc2[nH]ccc2c1 — remaining binding (PIK3CA Q546K; cell-free assay; competition with immobilised ligand; 0.1 µM): 76%
CN(C)c1nccc(-c2cnn3ncccc23)n1 — remaining binding (PIK3CA C420R; binding; 1 µM): 100%
O=C(c1ccc(Nc2ncc(Cl)c(-c3ccc(Cl)s3)n2)cc1)N1CCC(N2CCCC2)CC1 — remaining binding (PIK3CA; binding; competition with immobilised ligand; 1 µM): 100%
CN(C)c1nccc(-c2cnc3ncccn23)n1 — remaining binding (Phosphatidylinositol 4,5-bisphosphate 3-kinase catalytic subunit alpha isoform (PIK3CA, Homo sapiens, UniProt P42336, M1043I); binding; 1 µM): 84%
COc1cnc(Nc2cccc(S(N)(=O)=O)c2)nc1N1CCN(c2ccccc2)C(=O)C1 — remaining binding (PIK3CA E545K; binding; competition with immobilised ligand; 1 µM): 65%
O=C(c1ccc(Nc2ncc(Cl)c(-c3cc4ccccc4s3)n2)cc1)N1CCC(N2CCCC2)CC1 — remaining binding (PIK3CA I800L; binding; competition with immobilised ligand; 1 µM): 97%
Cc1c(C(=O)O)cc(-c2ccc(C3CCNCC3)cc2)c2ccc(-c3ccc(C(F)(F)F)cc3)cc12 — remaining binding (PIK3CA H1047Y; cell-free assay; competition with immobilised ligand; 1 µM): 100%
O=C(NCC1CCOCC1)c1n[nH]cc1NC(=O)c1c(F)cccc1F — remaining binding (PIK3CA I800L; binding; competition with immobilised ligand; 1 µM): 77%
O=C(N1CCS(=O)(=O)CC1)N1C[C@H](c2ccc(OC(F)(F)F)cc2)C[C@H](c2nc(C3CC3)no2)C1 — remaining binding (PIK3CA Q546K; cell-free assay; competition with immobilised ligand; 1 µM): 83%
Nc1ncc2c(n1)-c1c([nH]c3ccc(C#CC4CC4)cc13)CCCC2 — remaining binding (PIK3CA E545A; binding; competition with immobilised ligand; 1 µM): 89%
CN1CCN(c2ccc(Nc3nccc(-c4cccc([N+](=O)[O-])c4)n3)cc2C(F)(F)F)CC1 — remaining binding (PIK3CA E545A; binding; 10 µM): 58%
CN(c1nccc(-c2cnn3ncccc23)n1)C1CC1 — remaining binding (PIK3CA H1047L; binding; 1 µM): 100%
CS(=O)(=O)CCNCc1ccc(-c2ccc3ncnc(Nc4ccc(OCc5cccc(F)c5)c(Cl)c4)c3c2)o1 — remaining binding (PIK3CA; cell-free assay; competition with immobilised ligand; 0.1 µM): 98%
CS(=O)(=O)N1CCCC(NC(=O)[C@H](CCC2CCCCC2)NC(=O)c2ccc(CNC(=O)c3cnc4ccccn34)cc2)C1 (some centres unmarked) — remaining binding (PIK3CA; binding; competition with immobilised ligand; 1 µM): 37%
Cc1cnc(Nc2ccc(C(=O)N3CCC(N4CCCC4)CC3)cc2)nc1-c1cc2ccccc2s1 — remaining binding (PIK3CA Q546K; binding; competition with immobilised ligand; 1 µM): 97%
CN1CC[C@H](c2c(O)cc(O)c3c(=O)cc(-c4ccccc4Cl)oc23)[C@H](O)C1 — remaining binding (PIK3CA; cell-free assay; competition with immobilised ligand; 0.1 µM): 100%
O=C(c1ccc(Nc2nccc(-c3cc4ccccc4s3)n2)cc1)N1CCC(N2CCCC2)CC1 — remaining binding (PIK3CA E545K; binding; competition with immobilised ligand; 1 µM): 82%
CC(C)(C)c1ccc(-c2nc(CBr)nn2-c2cccc(O)c2)cc1 — remaining binding (PIK3CA; cell-free assay; competition with immobilised ligand; 10 µM): 80%
CN1CCN(c2ccc(Nc3nccc(-c4ccccc4)n3)cc2C(F)(F)F)CC1 — remaining binding (PIK3CA H1047L; binding; 10 µM): 55%
C[C@@H](c1ccc(-n2cnc3c(N)ncnc32)cc1)N1CCc2nn(C)c(Cc3ccccc3)c2C1=O — remaining binding (PIK3CA E545K; binding; competition with immobilised ligand; 0.1 µM): 67%
CN(C)CC#Cc1ccc(OCCCc2sc(N3CCc4cccc(C(=O)Nc5nc6ccccc6s5)c4C3)nc2C(=O)O)c(F)c1 — remaining binding (PIK3CA Q546K; cell-free assay; competition with immobilised ligand; 1 µM): 79%
COc1ncc2cc3ccccc3nc2c1C#N — remaining binding (PIK3CA I800L; cell-free assay; competition with immobilised ligand; 5 µM): 86%
O=C(NCCCN1CCOCC1)c1ccc(Nc2ncc(Cl)c(-c3ccc(Cl)s3)n2)cc1 — remaining binding (PIK3CA H1047Y; binding; competition with immobilised ligand; 1 µM): 95%
C[C@@H]1CCN(c2nccc(-c3cnn4ncccc34)n2)C1 — remaining binding (PIK3CA E542K; binding; 1 µM): 82%
CNC(=O)[C@@H]1CC[C@@H](n2c(-c3ccc4cnccc4c3)nc3ccc(C(=O)NCc4cccc(C(N)=O)c4)cc32)C1 — remaining binding (PIK3CA E542K; binding; competition with immobilised ligand; 1 µM): 100%
CCN1CCN(Cc2ccc(C(=O)Nc3ccc(C)c(Oc4ccc5c(c4)CC(=O)N5)c3)cc2C(F)(F)F)CC1 — remaining binding (PIK3CA; binding; competition with immobilised ligand; 1 µM): 86%
COc1cc(-c2cn(C3CCc4ccccc4N(CC(F)(F)F)C3=O)nn2)ccc1-n1ccc(C)n1 (centres unmarked) — remaining binding (PIK3CA I800L; cell-free assay; competition with immobilised ligand; 1 µM): 76%
COc1ccnn2ncc(-c3ccnc(N(C)C)n3)c12 — remaining binding (PIK3CA I800L; binding; 1 µM): 94%
C=CC(=O)N1CCC(C(=O)NCC(=O)N2CCN(c3nc(-c4cnc(N)nc4C(F)F)nc(N4CCOCC4)n3)CC2)CC1 — remaining binding (PIK3CA Q546K; binding; competition with immobilised ligand; 1 µM): 0%
CN(CCCC(F)(F)F)c1nccc(-c2cnn3ncccc23)n1 — remaining binding (PIK3CA H1047L; binding; 1 µM): 100%
c1cncc(-c2cccc(Nc3nccc(NC4CCCCC4)n3)c2)c1 — remaining binding (PIK3CA C420R; binding; competition with immobilised ligand; 10 µM): 73%
